{"data": "Published values pooled from the literature", "RPS6KA4": "Ribosomal protein S6 kinase alpha-4 (RPS6KA4, Homo sapiens, UniProt O75676)", "RPS6KA4 N-terminal kinase domain": "Ribosomal protein S6 kinase alpha-4, N-terminal kinase domain (RPS6KA4, Homo sapiens, UniProt O75676)", "RPS6KA4 C-terminal kinase domain": "Ribosomal protein S6 kinase alpha-4, C-terminal kinase domain (RPS6KA4, Homo sapiens, UniProt O75676)", "note": "Compare with care: the assays were run in different laboratories."}
{"SMILES": "Cn1cncc1C1=CN(c2ncnc3[nH]cnc23)CCS1", "target": "RPS6KA4", "effect on": "enzyme activity", "action": "inhibitor", "technique": "radiometric", "tested at": "50 nM", "measurement": "inhibition", "result": "13.3%"}
{"SMILES": "CC/C(=N\\NC(=O)NCc1cccc(O)c1)c1ccc(O)c(C)c1O", "target": "RPS6KA4", "effect on": "enzyme activity", "action": "inhibitor", "tested at": "0.1 µM", "measurement": "inhibition", "result": "59.4%"}
{"SMILES": "O=C(N[C@H]1CCCCC/C=C\\C2C[C@@]2(C(=O)O)NC(=O)[C@@H]2C[C@@H](Oc3ccncc3)CN2C1=O)OC1CCCC1 (stereo partly shown)", "target": "RPS6KA4 N-terminal kinase domain", "effect on": "binding", "technique": "competition with immobilised ligand", "tested at": "1 µM", "measurement": "remaining binding", "result": "100%"}
{"SMILES": "CNc1cccc2cc(C(=O)Nc3ccc(C(=O)O)cc3)c(=O)[nH]c12", "target": "RPS6KA4", "effect on": "enzyme activity", "action": "inhibitor", "tested at": "10 µM", "measurement": "inhibition", "result": "8.2%"}
{"SMILES": "CC(C)(O)[C@H]1CC[C@H](Nc2ccc3ncc(-c4cccc(C(F)(F)F)c4)n3n2)CC1", "target": "RPS6KA4", "effect on": "enzyme activity", "action": "inhibitor", "tested at": "1 µM", "measurement": "remaining activity", "result": "92.4%"}
{"SMILES": "N#CCCc1ccc2c(c1)-c1[nH]c3ccc([N+](=O)[O-])cc3c1CC(=O)N2", "target": "RPS6KA4", "effect on": "cell-free assay", "tested at": "0.5 µM", "measurement": "remaining signal", "result": "85.8%"}
{"SMILES": "CN(C)c1nccc(-c2cnn3ncccc23)n1", "target": "RPS6KA4 N-terminal kinase domain", "effect on": "binding", "technique": "competition with immobilised ligand", "tested at": "1 µM", "measurement": "remaining binding", "result": "82%"}
{"SMILES": "COc1cc2c(N3CCN(C(=O)Nc4ccc(OC(C)C)cc4)CC3)ncnc2cc1OCCCN1CCCCC1", "target": "RPS6KA4", "effect on": "cell-free assay", "tested at": "0.5 µM", "measurement": "remaining signal", "result": "120%"}
{"SMILES": "Cc1cc(NC(=O)c2cccc3cc(-c4cccc5[nH]nc(N)c45)ccc23)ccc1F", "target": "RPS6KA4", "effect on": "enzyme activity", "action": "inhibitor", "tested at": "0.1 µM", "measurement": "activity vs control", "result": "103%"}
{"SMILES": "O=C(Nc1cccnn1)N1CCC(=Cc2cccc(Oc3ccc(C(F)(F)F)cn3)c2)CC1", "target": "RPS6KA4 N-terminal kinase domain", "effect on": "cell-free assay", "technique": "competition with immobilised ligand", "tested at": "1 µM", "measurement": "remaining binding", "result": "98%"}
{"SMILES": "COc1cc(Cl)c(C(=O)N[C@@H](CN[C@H]2CC[C@@H](N)CC2)Cc2ccc(C#N)cc2)cc1-c1ccc(CN[C@H](C)c2ccc(C)cc2)o1", "target": "RPS6KA4", "effect on": "enzyme activity", "action": "inhibitor", "tested at": "1 µM", "measurement": "remaining activity", "result": "77%"}
{"SMILES": "N[C@H]1CCN(c2nccc(-c3cnn4ncccc34)n2)C1", "target": "RPS6KA4 N-terminal kinase domain", "effect on": "binding", "technique": "competition with immobilised ligand", "tested at": "1 µM", "measurement": "remaining binding", "result": "91%"}
{"SMILES": "c1ccc(CNc2nc(N3CCOc4ccccc43)nc3c2CCCC3)cc1", "target": "RPS6KA4 N-terminal kinase domain", "effect on": "target engagement in cells", "action": "inhibitor", "technique": "chemoproteomics", "tested at": "20 mM", "measurement": "inhibition", "result": "2.6%"}
{"SMILES": "O=C1Nc2ccc(Cl)cc2C1=Cc1cc(Cl)c(O)c(Cl)c1", "target": "RPS6KA4", "effect on": "cell-free assay", "tested at": "0.5 µM", "measurement": "remaining signal", "result": "98%"}
{"SMILES": "Nc1ncnc2occ(-c3ccc(NC(=O)Nc4cc(C(F)(F)F)ccc4F)cc3)c12", "target": "RPS6KA4 C-terminal kinase domain", "effect on": "cell-free assay", "action": "inhibitor", "tested at": "20 µM", "measurement": "remaining signal", "result": "68%"}
{"SMILES": "CCOc1cc(-c2nncn2C)ccc1Nc1ncc2cc(C)nc(NCC(C)(C)C)c2n1", "target": "RPS6KA4", "effect on": "enzyme activity", "action": "inhibitor", "technique": "FRET", "tested at": "1 µM", "measurement": "inhibition", "result": "< 15%"}
{"SMILES": "CCCOc1ccc(OC)c(F)c1C(=O)c1ccc(C(=O)N[C@@H]2CNC[C@H]2NC(=O)c2ccc3[nH]ncc3c2)cc1", "target": "RPS6KA4", "effect on": "enzyme activity", "action": "inhibitor", "tested at": "10 µM", "measurement": "remaining activity", "result": "4%"}
{"SMILES": "O=C(Nc1cnn(-c2csc(C(=O)NC3COC3)c2)c1)Nc1c(F)cccc1Cl", "target": "RPS6KA4", "effect on": "enzyme activity", "action": "inhibitor", "tested at": "5 µM", "measurement": "remaining activity", "result": "99.8%"}
{"SMILES": "O=C1NC(=O)c2cc(Nc3ccc(F)cc3)c(Nc3ccc(F)cc3)cc21", "target": "RPS6KA4", "effect on": "cell-free assay", "tested at": "0.5 µM", "measurement": "remaining signal", "result": "102%"}
{"SMILES": "Cc1cc(-n2nc(Cc3cc(F)cc(C(F)(F)F)c3)nc2C)ccc1C(N)=O", "target": "RPS6KA4 N-terminal kinase domain", "effect on": "cell-free assay", "technique": "competition with immobilised ligand", "tested at": "1 µM", "measurement": "remaining binding", "result": "95%"}
{"SMILES": "Cc1cnc(NC2CCOCC2)nc1-n1cnc(C(=O)NC(CN)c2cc(F)cc(Cl)c2)c1 (stereo not shown)", "target": "RPS6KA4", "effect on": "enzyme activity", "action": "inhibitor", "technique": "radiometric", "tested at": "1 µM", "measurement": "remaining activity", "result": "80%"}
{"SMILES": "CC(=O)C1=C(C)N(c2cccc(C(F)(F)F)c2)C(=O)N[C@@H]1c1ccc(C#N)nc1", "target": "RPS6KA4 C-terminal kinase domain", "effect on": "cell-free assay", "technique": "competition with immobilised ligand", "tested at": "1 µM", "measurement": "remaining binding", "result": "78.8%"}
{"SMILES": "Cc1sc(C(=O)NC2COC2)cc1-n1cc(NC(=O)Nc2c(F)cccc2Cl)cn1", "target": "RPS6KA4", "effect on": "enzyme activity", "action": "inhibitor", "tested at": "10 µM", "measurement": "remaining activity", "result": "105%"}
{"SMILES": "O=C(Nc1cccnn1)N1CC(C/C=C/c2cncc(Oc3ccc(C(F)(F)F)cn3)n2)C1", "target": "RPS6KA4 C-terminal kinase domain", "effect on": "cell-free assay", "technique": "competition with immobilised ligand", "tested at": "1 µM", "measurement": "remaining binding", "result": "92%"}
{"SMILES": "CN(C)c1nccc(-c2cnc3ncccn23)n1", "target": "RPS6KA4 N-terminal kinase domain", "effect on": "binding", "technique": "competition with immobilised ligand", "tested at": "1 µM", "measurement": "remaining binding", "result": "80%"}
{"SMILES": "CCS(=O)(=O)c1cc2cc(C[C@@](O)(CC(C)(C)c3ccc(F)cc3C(N)=O)C(F)(F)F)[nH]c2cn1", "target": "RPS6KA4 N-terminal kinase domain", "effect on": "cell-free assay", "technique": "competition with immobilised ligand", "tested at": "1 µM", "measurement": "remaining binding", "result": "78%"}
{"SMILES": "C[C@@H]1CCN(c2nccc(-c3cnn4ncccc34)n2)C1", "target": "RPS6KA4 N-terminal kinase domain", "effect on": "binding", "technique": "competition with immobilised ligand", "tested at": "1 µM", "measurement": "remaining binding", "result": "60%"}
{"SMILES": "Cc1cc(C)c(-n2ccn3nc(-c4cccnc4)cc23)cc1NC(=O)c1cc(C#N)cc(S(F)(F)(F)(F)F)c1", "target": "RPS6KA4 C-terminal kinase domain", "effect on": "cell-free assay", "technique": "competition with immobilised ligand", "tested at": "0.1 µM", "measurement": "remaining binding", "result": "79.3%"}
{"SMILES": "CC(C)(C)c1nc(-c2cccc(NS(=O)(=O)c3c(F)cccc3F)c2F)c(-c2ccnc(N)n2)s1", "target": "RPS6KA4", "effect on": "enzyme activity", "action": "inhibitor", "technique": "radiometric", "tested at": "1 µM", "measurement": "remaining activity", "result": "86%"}
{"SMILES": "CO[C@H]1CC[C@H](CNc2ccc(S(=O)(=O)NC(=O)c3ccc(N4CCN(CC5=C(c6ccc(Cl)cc6)CC(C)(C)CC5)CC4)cc3Oc3cnc4[nH]ccc4c3)cc2[N+](=O)[O-])CC1", "target": "RPS6KA4 N-terminal kinase domain", "effect on": "cell-free assay", "technique": "competition with immobilised ligand", "tested at": "1 µM", "measurement": "remaining binding", "result": "95%"}
{"SMILES": "COc1cc2ncnc(Nc3ccc(Oc4ccccc4)cc3C)c2cc1OC", "target": "RPS6KA4", "effect on": "enzyme activity", "action": "inhibitor", "tested at": "1 µM", "measurement": "inhibition", "result": "1%"}
